Test results: ChEMBL document CHEMBL2093137, “WHO-TDR NTD Screening”
≈ marks a conversion by molar mass, not a printed value.

What was measured:
[1] = WHO-TDR: Cytotoxicity; type: toxicity, cell-based; details: human, MRC5 cells
[2] = system: Plasmodium falciparum K1; assay: WHO-TDR: Malaria; type: functional, organism-based, Homo sapiens; details: Erythrocyte
Summary of the method: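 A diverse library of 10,000 compounds from Life Chemicals, filtered for drug-likeness and reactive groups, was screened against the intra-erythrocytic Plasmodium falciparum K1 strain in human red blood cells. Previously published standard procedures were followed, with a reference drug as positive control. Antiplasmodial potency is given as IC50.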

[3] = system: Trypanosoma cruzi; assay: WHO-TDR: Chagas disease; type: functional, organism-based, Homo sapiens; details: MRC5
Summary of the method: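 A diverse library of 10,000 compounds from Life Chemicals, filtered for drug-likeness and reactive groups, was screened against intracellular amastigotes of Trypanosoma cruzi Tulahuen CL2 beta-galactosidase strain. The parasites were grown in MRC-5SV2 human lung fibroblast host cells, and a reference drug served as positive control under previously published standard procedures. Antiparasitic potency is given as IC50.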

[4] = system: Trypanosoma brucei brucei; assay: WHO-TDR: Human African Trypanosomiasis (HAT); type: functional, organism-based; details: Squib-427
Summary of the method: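 A diverse library of 10,000 compounds from Life Chemicals, filtered for drug-likeness and reactive groups, was screened against bloodstream forms of Trypanosoma brucei Squib 427 strain in a whole-organism assay. Previously published standard procedures were followed, with reference drugs serving as positive controls. Antiparasitic potency is given as IC50.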

[5] = system: Leishmania infantum; assay: WHO-TDR: Leishmaniasis; type: functional, organism-based, Mus musculus; details: Macrophage
Summary of the method: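 A diverse library of 10,000 compounds from Life Chemicals, filtered for drug-likeness and reactive groups, was screened against whole organisms. The targets were intracellular amastigotes of Leishmania infantum MHOM/MA(BE)/67 growing in murine peritoneal macrophages. Previously published standard procedures were followed, with a reference drug as positive control. Antiparasitic potency is given as IC50.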

[6] = system: Schistosoma mansoni; assay: WHO-TDR: Schistosomiasis; type: functional; design: concentration or dose not given beside the values
Summary of the method: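 Values are reported as percent inhibition and IC50. They come from a whole-organism screen of a 10,000-compound diverse Life Chemicals library against larval and/or adult worms of Schistosoma mansoni, Puerto Rican strain. The library had been filtered for drug-likeness and reactive groups.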

[7] = system: Onchocerca lienalis; assay: (§1) WHO-TDR: Onchocerciasis; type: functional; design: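 at 12.5 µM on microfilariae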
Summary of the method: (§2)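 Values are reported as percent inhibition and as IC50. They come from a whole-organism screen of a 10,000-compound diverse Life Chemicals library against microfilariae of Onchocerca ochengi or Onchocerca lienalis. The screen followed previously published standard procedures, with reference drugs as positive controls.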

[8] = system: Brugia malayi; assay: (§3) WHO-TDR: Lymphatic Filariasis; type: functional; design: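 tested at 10 µM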
Summary of the method: (§4)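 Values are percent inhibition and IC50 from a whole-organism screen against Brugia malayi microfilariae. The compounds, 10,000 in all, came from a diverse Life Chemicals library filtered for drug-likeness and reactive groups.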

[9] = system: Brugia malayi; assay: as §3; type: functional, organism-based; summary of the method: as §4
[10] = system: Brugia malayi; assay: as §3; type: functional; design: concentration or dose not given beside the values; summary of the method: as §4; remark: listed apart in the source
[11] = system: Onchocerca ochengi; assay: as §1; type: functional; design: concentration or dose not given beside the values; summary of the method: as §2;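 also: at 12.5 µM on microfilariae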

Row | IC50 [2] | IC50 [4] | IC50 [5] | IC50 [9] | SMILES | IC50 [1] | IC50 [3] | % Inhibition [6] | % Inhibition [7] | % Inhibition [8] | % Inhibition [10] | % Inhibition [11]
1 | > 16 µg/mL | > 16 µg/mL | > 16 µg/mL | 5.95 µM | COc1ccc(C(=O)Nc2nnc(SCC(=O)Nc3cc(C(F)(F)F)ccc3Cl)s2)cc1OC | > 16 µg/mL | > 16 µg/mL | 0% | 26.67% | 100% | 0% | –
2 | > 13.1 µg/mL | > 13.1 µg/mL | > 13.1 µg/mL | 1.77 µM | COc1cccc(C(=O)Nc2nnc(SCc3ccc(Br)cc3)s2)c1 | > 13.1 µg/mL | > 13.1 µg/mL | 0% | 0% | 100% | 33.33% | –
3 | 9.24 µg/mL (≈ 27.5 µM) | > 10.1 µg/mL | > 10.1 µg/mL | 1.91 µM | O=C(Nc1nc(-c2ccccn2)cs1)c1ccc2c(c1)CCCC2 | > 10.1 µg/mL | > 10.1 µg/mL | 12.5% | 60% | 100% | 50% | –
4 | 1.52 µg/mL (≈ 4.49 µM) | 2.36 µg/mL (≈ 6.99 µM) | 3.21 µg/mL (≈ 9.49 µM) | 2.02 µM | O=C(Nc1nc(-c2ccccn2)cs1)c1ccc2ncsc2c1 | 3.63 µg/mL (≈ 10.7 µM) | 0.345 µg/mL (≈ 1.02 µM) | 0% | 66.7% | 100% | 40% | –
5 | 10.6 µg/mL (≈ 21.1 µM) | > 15.1 µg/mL | 4.88 µg/mL (≈ 9.71 µM) | 3.22 µM | COc1ccc(-c2nnc(NC(=O)c3ccc(S(=O)(=O)N4CC(C)OC(C)C4)cc3)o2)c(OC)c1 (stereo unspecified) | > 15.1 µg/mL | 4.91 µg/mL (≈ 9.78 µM) | 0% | 66.7% | 100% | 25% | –
6 | > 12.1 µg/mL | > 12.9 µg/mL | > 12.1 µg/mL | 3.94 µM | COc1ccc(Cl)cc1NC(=O)CSc1nccn1-c1cccc(C)c1C | > 12.1 µg/mL | 2.76 µg/mL (≈ 6.86 µM) | 0% | 46.67% | 100% | 25% | –
7 | > 13.5 µg/mL | > 13.5 µg/mL | > 13.5 µg/mL | 4.49 µM | COc1ccc(NC(=O)c2oc3ccccc3c2NC(=O)c2cccc(Cl)c2)c(OC)c1 | > 13.5 µg/mL | > 13.5 µg/mL | 25% | – | 100% | 0% | –
8 | 0.312 µg/mL (≈ 0.915 µM) | < 0.102 µg/mL | 0.323 µg/mL (≈ 0.949 µM) | 2.61 µM | COc1ccc2nc(Nc3nc(-c4ccccn4)cs3)sc2c1 | 0.129 µg/mL (≈ 0.378 µM) | < 0.102 µg/mL | 0% | – | 100% | 25% | –

Further lines, the compound ahead of its results:

Row | SMILES | IC50 [2] | IC50 [4] | IC50 [5] | IC50 [9] | IC50 [1] | IC50 [3] | % Inhibition [6] | % Inhibition [7] | % Inhibition [8] | % Inhibition [10] | % Inhibition [11]
9 | O=C(COc1ccc(Cl)cc1Cl)Nc1nnc(C23CC4CC(CC(C4)C2)C3)s1 | > 13.2 µg/mL | > 13.2 µg/mL | 4.26 µg/mL (≈ 9.71 µM) | 1.49 µM | > 13.2 µg/mL | > 13.2 µg/mL | 0% | 0% | 100% | 0% | –
10 | O=C(O)CCC(=O)Nc1ccc(Br)cc1 | > 8.16 µg/mL | > 8.16 µg/mL | > 8.16 µg/mL | 6.6 µM | > 8.16 µg/mL | > 8.16 µg/mL | 0% | 0% | 100% | 0% | –
11 | O=C(CSc1nnc(NC(=O)C2CCCCC2)s1)Nc1ccccc1C(F)(F)F | > 13.3 µg/mL | > 13.3 µg/mL | > 13.3 µg/mL | 3.58 µM | > 13.3 µg/mL | > 13.3 µg/mL | 0% | 0% | 100% | 0% | –
12 | O=C(CSc1nnc(NC(=O)C23CC4CC(CC(C4)C2)C3)s1)Nc1nccs1 | > 13.1 µg/mL | > 13.1 µg/mL | 4.23 µg/mL (≈ 9.71 µM) | 6.3 µM | > 13.1 µg/mL | > 13.1 µg/mL | 0% | 33.34% | 100% | 33.33% | –
13 | O=C(Nc1nccs1)c1ccc2c(c1)CCCC2 | > 7.75 µg/mL | > 7.75 µg/mL | > 7.75 µg/mL | 5.19 µM | > 7.75 µg/mL | > 7.75 µg/mL | 0% | 0% | 100% | 25% | –
14 | CCN1CCc2c(sc(NC(=O)c3ccc(S(=O)(=O)N4CC5(C)CC4CC(C)(C)C5)cc3)c2C(N)=O)C1 (stereo unspecified) | 5.59 µg/mL (≈ 10.3 µM) | 3.82 µg/mL (≈ 7.01 µM) | 5.29 µg/mL (≈ 9.71 µM) | 3.54 µM | 3.41 µg/mL (≈ 6.26 µM) | 3.2 µg/mL (≈ 5.88 µM) | 0% | 6.7% | 100% | 0% | –
15 | COC(=O)c1ccc(COc2cccc3c2CCN(Cc2ccc(Cl)cc2)C3=O)o1 | 4.84 µg/mL (≈ 11.4 µM) | 0.772 µg/mL (≈ 1.81 µM) | > 12.8 µg/mL | 4.61 µM | > 12.8 µg/mL | 3.19 µg/mL (≈ 7.49 µM) | 0% | 20% | 100% | 12.5% | –
16 | CCOC(=O)c1ccc(NC(=O)CSc2c(C)[nH]c3ccccc23)cc1 | > 11.1 µg/mL | 3.67 µg/mL (≈ 9.95 µM) | > 11.1 µg/mL | 6.05 µM | > 11.1 µg/mL | 3.49 µg/mL (≈ 9.49 µM) | 0% | 46.7% | 100% | 0% | –
17 | CCOC(=O)c1c(NC(=O)CSc2nc3c([nH]c4ccccc43)c(=O)n2-c2ccccc2)sc2c1CCC2 | > 16.3 µg/mL | > 17.4 µg/mL | 5.29 µg/mL (≈ 9.71 µM) | 4.37 µM | > 16.3 µg/mL | > 16.3 µg/mL | 0% | 0% | 100% | 25% | –
18 | Cc1[nH]c2ccccc2c1SCCNC(=O)c1c(-c2ccccc2Cl)noc1C | > 12.8 µg/mL | > 13.6 µg/mL | > 12.8 µg/mL | 4.49 µM | > 12.8 µg/mL | > 12.8 µg/mL | 0% | 20% | 100% | 25% | –
19 | COc1ccccc1C(=O)NCCSc1c(-c2ccccc2)[nH]c2ccccc12 | 5.19 µg/mL (≈ 12.9 µM) | 4.03 µg/mL (≈ 10 µM) | > 12.1 µg/mL | 4.61 µM | > 12.1 µg/mL | 2.91 µg/mL (≈ 7.24 µM) | 0% | 0% | 100% | 25% | –
20 | CCCCc1ccc(NC(=O)CSc2nccn2-c2ccccc2)cc1 | > 11 µg/mL | > 11.7 µg/mL | > 11 µg/mL | 4.31 µM | > 11 µg/mL | 3.22 µg/mL (≈ 8.81 µM) | 0% | 0% | 100% | 25% | –
21 | CC(C)c1ccc2nc(Nc3nc4ccc(S(C)(=O)=O)cc4s3)sc2c1 | > 12.1 µg/mL | > 12.1 µg/mL | 3.92 µg/mL (≈ 9.71 µM) | 4.95 µM | > 12.1 µg/mL | > 12.1 µg/mL | 0% | – | 100% | 25% | –
22 | CCOC(=O)c1sc(NC(=O)C(C)Sc2ncnc3ccccc23)c(C(=O)OCC)c1C (stereo unspecified) | > 14.2 µg/mL | > 14.2 µg/mL | > 14.2 µg/mL | 4.36 µM | > 14.2 µg/mL | > 14.2 µg/mL | 0% | – | 100% | 0% | –
23 | O=C(Cc1cc(-c2ccc(Cl)cc2)on1)Nc1cccnc1 | > 9.41 µg/mL | > 9.41 µg/mL | > 9.41 µg/mL | 1.77 µM | 1.19 µg/mL (≈ 3.8 µM) | 2.25 µg/mL (≈ 7.18 µM) | 0% | – | 100% | 0% | 75%
24 | COC(=O)c1ccc(CSc2ccc(NC(=O)C(C)C)nn2)o1 | > 10.1 µg/mL | > 10.1 µg/mL | > 10.1 µg/mL | 6.15 µM | > 10.1 µg/mL | > 10.1 µg/mL | 0% | – | 100% | 0% | 0%
25 | CCn1ccc(C(=O)Nc2nc(-c3cc(Cl)ccc3Cl)cs2)n1 | > 11 µg/mL | 3.52 µg/mL (≈ 9.6 µM) | > 11 µg/mL | 5.18 µM | > 11 µg/mL | > 11 µg/mL | 50% | – | 100% | 0% | 50%
26 | Cc1nn(-c2ccccc2)c2[nH]cc(C(=O)Nc3ccc(F)c(Cl)c3)c(=O)c12 | > 11.9 µg/mL | 4.14 µg/mL (≈ 10.4 µM) | 2.34 µg/mL (≈ 5.9 µM) | 5.95 µM | 1 µg/mL (≈ 2.53 µM) | 1.96 µg/mL (≈ 4.93 µM) | 62.5% | -1% | 100% | 33.33% | –
